Data taken from ChEMBL document CHEMBL4024800, “α-Amino-β-carboxymuconate-ε-semialdehyde Decarboxylase (ACMSD) Inhibitors as Novel Modulators of De Novo Nicotinamide Adenine Dinucleotide (NAD+) Biosynthesis” (J Med Chem, 2018).
Converted amounts (≈) assume the structure as drawn. The source made the active and inactive calls. No cut-off for these calls is given here.

How the values were obtained:
[1] = molecular target: T1, 2-amino-3-carboxymuconate-6-semialdehyde decarboxylase (Homo sapiens, UniProt Q8TDX5); assay: Inhibition of human ACMSD expressed in Pichia pastoris using ACMS as substrate by coupled spectrophotometric assay
Procedure, shortened: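 Recombinant enzyme purified from Pichia pastoris; ACMS substrate generated in a pre-assay mix from 10 μM 3-hydroxyanthranilic acid by Ralstonia metallidurans 3-hydroxyanthranilate 3,4-dioxygenase, formation monitored at 360 nm. Enzyme and compound then added together; activity from initial rate of absorbance decrease minus a no-enzyme control. Serial dilutions, 1.0% DMSO throughout. IC50 from concentration–response curves, mean ± SD of three independent experiments.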
Target sequence in this assay (Q8TDX5 whole entry): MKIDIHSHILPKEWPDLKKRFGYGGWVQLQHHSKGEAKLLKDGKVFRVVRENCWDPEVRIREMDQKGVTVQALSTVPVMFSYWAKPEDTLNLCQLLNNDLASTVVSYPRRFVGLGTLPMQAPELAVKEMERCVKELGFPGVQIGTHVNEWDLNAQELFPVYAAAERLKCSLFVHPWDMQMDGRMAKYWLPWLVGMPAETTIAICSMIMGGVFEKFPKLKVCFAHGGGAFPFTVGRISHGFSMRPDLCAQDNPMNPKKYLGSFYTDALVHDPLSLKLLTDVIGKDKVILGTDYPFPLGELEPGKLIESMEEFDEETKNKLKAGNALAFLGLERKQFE

[2] = molecular target: T1, 2-amino-3-carboxymuconate-6-semialdehyde decarboxylase; assay: Inhibition of ACMSD in human primary hepatocytes assessed as increase in intracellular NAD+ levels at 5 uM after 48 hrs by NAD/NADH-Glo assay; format: cell-based
Target sequence in this assay (Q8TDX5 whole entry, looked up): as the sequence (Q8TDX5 whole entry) above

[3] = Solubility of compound in PBS buffer at pH 7.4 after 24 hrs by UV/vis-spectroscopic analysis; format: physicochemical
Procedure, shortened: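 Compound in PBS pH 7.4 with 1% DMSO mixed, incubated 24 h and vacuum-filtered; filtrate read by UV/vis and relative solubility calculated from summed readings against a standard. Reported in mg/mL.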

[4] = Apparent passive permeability from apical to basolateral side in MDCK2-MDR1 cells at 3 uM after 90 mins by LC-MS/MS analysis; format: ADME, cell-based, Canis lupus familiaris; settings: dog, MDCK-MDR1
Procedure, shortened: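 MDCKII-MDR1 monolayers, HBSS transport medium pH 7.4; compound 3 μM for 90 min, run with and without a P-gp inhibitor, n = 3. Quantified by LC-MS/MS as analyte/internal-standard peak-area ratio; monolayer integrity checked with Lucifer yellow. Papp given in nm/sec, A>B.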

Cytochrome P450 2D6 = Cytochrome P450 2D6 (Homo sapiens, UniProt P10635); assay: Inhibition of recombinant human CYP2D6 expressed in baculosomes expression system using fluorogenic-BOMCC as substrate by fluorescent homogeneous assay; format: ADME
Procedure, shortened: (§1)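 Recombinant CYP baculosomes with fluorogenic substrates, at concentrations below their Km; homogeneous fluorescence read-out, run in triplicate. IC50 classes: <1 μM potent, 1–10 μM moderate, >10 μM weak or none.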

Cytochrome P450 2C19 = Cytochrome P450 2C19 (Homo sapiens, UniProt P33261); assay: Inhibition of recombinant human CYP2C19 expressed in baculosomes expression system using fluorogenic-BOMCC as substrate by fluorescent homogeneous assay; format: ADME; procedure, shortened: as §1
Cytochrome P450 3A1 = molecular target: T2, Cytochrome P450 3A1 (Rattus norvegicus, UniProt P04800); assay: Inhibition of recombinant rat CYP3A1 expressed in baculosomes expression system using fluorogenic-BOMCC as substrate by fluorescent homogeneous assay; format: ADME; procedure, shortened: as §1
T2 sequence (P04800 whole entry): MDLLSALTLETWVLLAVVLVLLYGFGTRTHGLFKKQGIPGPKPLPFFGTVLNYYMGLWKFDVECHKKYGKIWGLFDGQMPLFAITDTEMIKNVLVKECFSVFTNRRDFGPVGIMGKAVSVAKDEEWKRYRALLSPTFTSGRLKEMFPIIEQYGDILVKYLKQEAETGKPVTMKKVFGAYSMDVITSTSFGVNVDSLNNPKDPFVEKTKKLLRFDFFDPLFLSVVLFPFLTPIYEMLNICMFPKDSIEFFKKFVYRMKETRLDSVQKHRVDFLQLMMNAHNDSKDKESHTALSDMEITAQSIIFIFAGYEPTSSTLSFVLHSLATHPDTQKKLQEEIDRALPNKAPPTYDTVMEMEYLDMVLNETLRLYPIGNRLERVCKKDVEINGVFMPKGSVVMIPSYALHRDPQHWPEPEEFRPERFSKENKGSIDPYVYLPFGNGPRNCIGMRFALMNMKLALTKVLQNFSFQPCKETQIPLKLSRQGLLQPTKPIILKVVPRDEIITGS

[5] = Cytotoxicity against mouse AML-12 cells assessed as reduction in cell viability after 4 hrs by celltiter-glo assay; format: cell-based; settings: aml-12, 4 h
Procedure, shortened: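 HepG2 or AML12 cells, 5 × 10^3 per well, exposed to compound for 4 h at 37 °C. Viability read as ATP by CellTiter-Glo luminescence; tamoxifen control.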

[6] = molecular target: T3, Nuclear receptor subfamily 1 group I member 2 (Homo sapiens, UniProt O75469); assay: Activity at PXR (unknown origin)
T3 sequence (O75469 whole entry): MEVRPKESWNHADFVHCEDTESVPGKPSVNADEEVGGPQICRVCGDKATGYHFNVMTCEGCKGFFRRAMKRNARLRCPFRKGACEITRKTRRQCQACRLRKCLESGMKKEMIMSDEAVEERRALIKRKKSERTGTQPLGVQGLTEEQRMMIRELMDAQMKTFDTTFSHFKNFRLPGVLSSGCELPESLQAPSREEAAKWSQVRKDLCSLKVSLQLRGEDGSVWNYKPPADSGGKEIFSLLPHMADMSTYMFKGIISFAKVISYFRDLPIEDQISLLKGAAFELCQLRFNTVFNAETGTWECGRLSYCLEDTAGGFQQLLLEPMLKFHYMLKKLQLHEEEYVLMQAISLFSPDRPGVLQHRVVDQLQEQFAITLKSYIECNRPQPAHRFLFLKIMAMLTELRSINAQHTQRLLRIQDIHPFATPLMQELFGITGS
Procedure, shortened: (§2)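 Eight-point serial dilutions tested in an in-house AlphaScreen-based nuclear receptor panel; activity derived from nonlinear regression curves.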

Homo sapiens [7] = species: Homo sapiens; assay: Activity at PPAR (unknown origin); procedure, shortened: as §2
Homo sapiens [8] = species: Homo sapiens; assay: Activity at LXR (unknown origin); procedure, shortened: as §2
Homo sapiens [9] = species: Homo sapiens; assay: Activity at RXR (unknown origin); procedure, shortened: as §2
[10] = Clearance in CD1 mouse at 0.5 mg/kg, iv measured up to 24 hrs post dose; format: ADME, organism-based; settings: in vivo
Procedure, shortened: (§3)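 Mice given 0.5 mg/kg IV in saline containing 5% (v/v) DMSO and 20% (v/v) PEG400; blood pharmacokinetic parameters reported as means.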

[11] = Half life in CD1 mouse at 0.5 mg/kg, iv measured up to 24 hrs post dose; format: ADME, organism-based; settings: in vivo; procedure, shortened: as §3
[12] = Tmax in CD1 mouse at 5 mg/kg, po measured up to 8 hrs post dose; format: ADME, organism-based; settings: in vivo
Procedure, shortened: (§4)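 Mice dosed orally at 5 mg/kg in 0.5% (w/v) HPMC in water with 5% (v/v) DMSO; blood, liver and kidney concentrations followed to 8 h. AUC0–8h given in h·ng/mL; parameters reported as means.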

[13] = Oral bioavailability in CD1 mouse at 5 mg/kg measured up to 8 hrs after dose; format: ADME, organism-based; settings: in vivo; procedure, shortened: as §4
[14] = AUClast in mouse kidney at 5 mg/kg, po measured up to 8 hrs post dose; format: ADME, organism-based; design: time < 8 hr, dose 5 mg/kg, route oral; procedure, shortened: as §4
[15] = Ratio of AUClast in mouse kidney to blood at 5 mg/kg, po measured up to 8 hrs post dose
Mus musculus = assay: In vivo inhibition of ACMSD in C57BL/6 mouse assessed as increase in NAD+ levels in liver at 15 and 30 mg/kg/day for 10 days dosed as diet supplement by ion-pair C18- HPLC chromatography; format: functional, organism-based
Procedure, shortened: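 Male mice given the compound in the diet for 10 days; vehicle 5% DMSO, 20% PEG. After a 3 h fast, livers snap-frozen and ground; NAD+ extracted by sonication in HClO4, quantified by ion-pair C18 HPLC and normalised to BCA protein. One-way ANOVA with Dunnett's test.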

[16] = Drug uptake in mouse central nervous system at 5 mg/kg, po; format: ADME, organism-based; settings: in vivo
[17] = Drug uptake in mouse central nervous system at 5 mg/kg, po in presence of P-gp inhibitor Elacridar; format: ADME, organism-based; settings: in vivo

Sequence of Cytochrome P450 2D6 (P10635 whole entry): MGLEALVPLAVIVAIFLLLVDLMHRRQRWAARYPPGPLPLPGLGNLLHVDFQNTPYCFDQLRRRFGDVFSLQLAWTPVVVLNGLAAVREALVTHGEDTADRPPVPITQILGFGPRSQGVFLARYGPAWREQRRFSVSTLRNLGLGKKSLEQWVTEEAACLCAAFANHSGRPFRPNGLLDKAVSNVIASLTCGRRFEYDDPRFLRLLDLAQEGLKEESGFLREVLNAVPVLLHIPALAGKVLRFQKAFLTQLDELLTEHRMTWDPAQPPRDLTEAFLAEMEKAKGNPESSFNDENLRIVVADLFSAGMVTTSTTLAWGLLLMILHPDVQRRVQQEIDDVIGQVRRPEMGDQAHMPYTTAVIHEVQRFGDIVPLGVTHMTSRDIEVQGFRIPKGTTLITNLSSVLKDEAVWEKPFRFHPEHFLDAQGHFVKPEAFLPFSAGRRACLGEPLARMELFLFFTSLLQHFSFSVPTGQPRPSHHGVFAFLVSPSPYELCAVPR
Sequence of Cytochrome P450 2C19 (P33261 whole entry): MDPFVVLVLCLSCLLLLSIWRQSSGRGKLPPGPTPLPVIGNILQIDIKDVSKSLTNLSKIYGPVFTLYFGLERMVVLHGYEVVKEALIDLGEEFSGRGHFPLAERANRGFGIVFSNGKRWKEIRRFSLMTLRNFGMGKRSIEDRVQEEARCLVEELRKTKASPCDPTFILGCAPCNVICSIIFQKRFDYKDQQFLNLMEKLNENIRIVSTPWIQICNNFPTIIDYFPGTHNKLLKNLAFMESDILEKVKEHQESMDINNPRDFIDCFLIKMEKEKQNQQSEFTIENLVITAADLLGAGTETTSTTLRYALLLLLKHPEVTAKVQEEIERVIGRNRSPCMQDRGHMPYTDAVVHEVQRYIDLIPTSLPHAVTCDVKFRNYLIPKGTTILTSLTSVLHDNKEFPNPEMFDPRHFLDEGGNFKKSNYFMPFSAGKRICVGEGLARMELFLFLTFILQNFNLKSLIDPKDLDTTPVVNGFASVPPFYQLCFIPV

N#Cc1c(-c2cccs2)nc(SCc2cccc(CC(=O)O)c2)[nH]c1=O
IC50 [1]: 0.013 µM
inhibition [2]: Active
solubility at 24 h [3]: 800 µg/mL (≈ 2090 µM)
Papp A→B at 1.5 h, 3 µM [4]: 0.456 ×10⁻⁶ cm/s
IC50 (Cytochrome P450 2D6): > 10 µM
IC50 (Cytochrome P450 2C19): > 10 µM
IC50 (Cytochrome P450 3A1): > 10 µM
Activity [5]: Non-Toxic
Activity [6]: Not Active
Activity (Homo sapiens [7]): inactive
Activity (Homo sapiens [8]): inactive
Activity (Homo sapiens [9]): inactive
clearance [10]: 0.78 mL/min/kg
half-life [11]: 5.33 h
Tmax [12]: 2 h
bioavailability [13]: 12%
AUC(0-t) at 8 h [14]: 36600 ng·h/mL
Kp at 8 h [15]: 2.9
inhibition (Mus musculus): Active
Drug uptake [16]: Not Active
Drug uptake [17]: Not Active
